RAD54 inh – inhibitors of human RAD54 branch migration, primary screen, biochemical, fluorescence, single point; RAD54 Holliday junction branch migration, FAM/BHQ fluorescence; inhibition, % at 10.4 µM; hit rate 0.14% among 360,000;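 active = mean normalized replicate activity at least 40 and at least half of replicates scoring 40 or more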;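 also: inhibitors cause a drop in the FAM fluorescence signal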
AF4-AF9 inh – inhibitors of AF4 peptide binding to AF9, primary screen, biochemical, AlphaScreen, biotin-AF4 peptide, FLAG-AF9, single point | hit rate 0.47% among 350,000 | inhibition, % at 10 µM | Protein AF-9 (Homo sapiens), P42568;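 active = every replicate reaching a set inhibition limit, whatever the replicate mean, cut at about 25% in these data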
E-selectin induc – E-selectin induction in HUVECs, primary screen, imaging, HUVEC, immunofluorescence imaging, single point. AID 686992, 2013. normalized: neutral wells 0, TNF-alpha wells 100. hit rate 0.37% among 260,000. activation, % at 7.58 µM. P16581;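 active = mean E-selectin-positive cell signal at least 10% of the positive control, reached in at least 60% of replicates, without over 20% cell loss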
Target sequence (P16581 whole entry, looked up): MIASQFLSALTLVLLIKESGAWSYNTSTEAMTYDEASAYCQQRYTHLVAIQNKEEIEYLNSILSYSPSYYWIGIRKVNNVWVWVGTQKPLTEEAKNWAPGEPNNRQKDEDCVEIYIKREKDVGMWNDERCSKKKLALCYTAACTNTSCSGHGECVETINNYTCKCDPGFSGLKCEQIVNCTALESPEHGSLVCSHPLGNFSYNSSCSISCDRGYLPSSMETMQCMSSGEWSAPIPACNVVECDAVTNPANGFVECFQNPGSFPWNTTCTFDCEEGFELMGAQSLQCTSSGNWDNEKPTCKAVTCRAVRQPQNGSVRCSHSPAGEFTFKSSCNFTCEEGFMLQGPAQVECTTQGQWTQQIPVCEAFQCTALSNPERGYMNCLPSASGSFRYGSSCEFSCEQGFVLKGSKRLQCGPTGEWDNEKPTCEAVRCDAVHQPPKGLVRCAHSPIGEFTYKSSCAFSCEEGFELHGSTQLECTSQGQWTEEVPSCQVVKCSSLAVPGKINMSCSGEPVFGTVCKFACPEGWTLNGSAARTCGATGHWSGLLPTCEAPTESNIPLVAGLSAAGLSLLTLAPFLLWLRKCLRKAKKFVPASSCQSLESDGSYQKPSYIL
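System: HUVEC, human umbilical vein endothelial cells; quantity: 3,000 cells/well; buffer or medium: EGM-2 medium, gelatin-coated wells; dosing: single-point compound dose; detection: immunofluorescence imaging; evaluation: % PE-positive cells; benchmarks: TNF-alpha, DMSO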
GSIS activator – GLuc luminescence reporter in INS-1E cells, primary screen for activators of glucose-dependent secretion of insulin | AID 743287, 2014 | INS-1E GLuc reporter insulin secretion, 2-3 h | hit rate 0.61% among 370,000 | activation, % at 16.6 µM;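 active = lowest replicate activation of at least 40%, so every replicate reaches that level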
rRNA inh HTS – reduced GFP signal of wild-type E. coli, primary screen, bacterial rRNA inhibitor project, GFP/RFP fluorescence, OD600, single point; E. coli WT GFP vs humanized-ribosome RFP mutants, 24 h; hits give low values; DMSO median 0, no signal -100; GFP signal change (wild-type ribosome), % (test concentration not listed); hit rate 1.6% among 350,000;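 active = significant combined selectivity score with lowered wild-type GFP, culture density cut under 30%, mutant RFP and density less affected; inactive = any of these conditions unmet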
RAD52 inh – RAD52 DNA annealing inhibitors, primary screen, biochemical, FRET, single point, set 2 | recombinant RAD52 DNA annealing, FRET fluorescence | inhibition, % at 18.7 µM | hit rate 0.46% among 360,000;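 active = every replicate showing at least 50% inhibition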
Each line names hits and unclear results; the compound was inactive in the other large screens. Only some compounds are listed: those with a hit (about 2.6% of all), similar ones and a draw of the others.

Cc1cccc(OCCCOc2cccc3cccnc23)c1C	none (no result: AF4-AF9 inh, E-selectin induc, GSIS activator, rRNA inh HTS, RAD52 inh)
CN(C)CC#Cc1ccc([C@H]2[C@H](CO)N3CCCCN(CC4CCOCC4)C[C@@H]23)cc1	RAD52 inh 54.4
CCOc1ccc(CCNC(=O)COC(=O)c2cccnc2SC)cc1OCC	GSIS activator 55.4 (no result: RAD54 inh, E-selectin induc)
NC(=NCCc1c[nH]c2ccccc12)NS(=O)(=O)c1ccc(F)cc1	rRNA inh HTS -19.8 (no result: RAD54 inh)
C[C@@H]1CN([C@H](C)CO)C(=O)c2cc(NC(=O)Nc3ccc(C(F)(F)F)cc3)ccc2O[C@@H]1CN(C)S(=O)(=O)c1ccc(F)cc1	none
CN(C)C(=O)[C@@H]1[C@@H](CO)[C@@H]2Cn3c(ccc(C4=CCCCC4)c3=O)[C@@H]2N1Cc1ccccn1	none
COc1ccc(NC(=O)N(C)C[C@H]2Oc3ccc(N(C)C)cc3CC(=O)N([C@H](C)CO)C[C@@H]2C)cc1	E-selectin induc 327
CCN1[C@@H]2c3ccc(-c4cccc(F)c4)c(=O)n3C[C@H]1[C@H](CO)[C@H]2C(=O)NCCCN(C)C	none
CCOC(=O)c1nc2c(ccc3ccccc32)cc1C	rRNA inh HTS -31
O=C(/C=C/c1ccc(F)cc1)N1CCc2ccccc2C1	none
COc1ccc2c3c(n(C)c2c1)[C@H](CO)N(Cc1nccs1)CC31CN(C(=O)CC2CC2)C1	none (no result: RAD54 inh)
CCC(=O)n1nc(-c2ccccc2)nc1NCc1ccccc1	none (no result: AF4-AF9 inh, E-selectin induc)
COC(=O)C1=C(C)NC(C)=C(C(=O)OC)C1C(=O)OC(C)C(=O)c1ccccc1 (centres undefined)	E-selectin induc 77.3
O=C(CSc1nc2ccccc2s1)N/N=C/c1ccc(C(=O)O)cc1	none (no result: RAD54 inh, E-selectin induc)
CCOC(=O)c1sc(=S)n(C)c1NC(=O)c1ccccc1	none (no result: AF4-AF9 inh, E-selectin induc, rRNA inh HTS, RAD52 inh)
O=C(/C=C/c1cccc([N+](=O)[O-])c1)NCCSCc1c(Cl)cccc1Cl	none (no result: E-selectin induc)
COc1cc(/C=C/C(=O)OCC(=O)NCc2cccs2)ccc1OC(F)F	GSIS activator 45.8 (no result: RAD54 inh, AF4-AF9 inh, E-selectin induc, rRNA inh HTS, RAD52 inh)
O=C(NC(=S)Nc1ccc(CN2CCCCC2)cc1)c1ccco1	none (no result: RAD54 inh, E-selectin induc)
NS(=O)(=O)c1ccc(NC(=O)COC(=O)CCc2ccc(S(=O)(=O)N3CCOCC3)cc2)cc1	none (no result: E-selectin induc)
Oc1ccc(CN2CCC(Cc3ccccc3)CC2)c2cccnc12	AF4-AF9 inh 76 (no result: RAD54 inh, E-selectin induc)
COC(=O)c1sc(C(F)(F)F)c(-c2ccccc2)c1S(=O)(=O)N1CCCC1	rRNA inh HTS -26 (no result: GSIS activator)
C=C1C(=O)[C@]23C[C@H]1CC[C@H]2[C@]1(C)[C@@H](OC(C)=O)CC[C@@](C)(C(=O)O)[C@H]1C[C@@H]3O	GSIS activator 84.3
CC(=O)N(c1ccccc1)c1c(F)c(F)c(F)c(F)c1F	none (no result: AF4-AF9 inh, E-selectin induc, GSIS activator, rRNA inh HTS, RAD52 inh)
CC(C)Cc1nc2n[nH]c(N)c2c2c1COC(C)(C)C2	GSIS activator 80 (no result: RAD54 inh, AF4-AF9 inh, E-selectin induc, rRNA inh HTS, RAD52 inh)
CO[C@@H]1CN(C)C(=O)c2cc(NC(=O)NC(C)C)ccc2OC[C@@H](C)N(CCC(F)(F)F)C[C@@H]1C	none (no result: AF4-AF9 inh, RAD52 inh)
O=C(N[C@H]1C=C[C@H](CC(=O)N2CCOCC2)O[C@H]1CO)c1ccc2c(c1)OCO2	none
COc1ccc(N2CCN(C(CNC(=O)C(=O)NCCC3=CCCCC3)c3ccco3)CC2)cc1 (centres undefined)	none (no result: AF4-AF9 inh, E-selectin induc, rRNA inh HTS, RAD52 inh)
O=C(c1cccs1)N1CCN(c2nnc(-c3ccccc3)c3ccccc23)CC1	rRNA inh HTS -28.1 (no result: RAD54 inh, E-selectin induc)
C[C@H](CO)N1C[C@H](C)[C@@H](CN(C)Cc2ccc3c(c2)OCO3)Oc2ccc(NC(=O)C3CC3)cc2CC1=O	none

Assay outcomes as filed in PubChem BioAssay.
